Data published in article PMC8148061 (Acta Pharmaceutica Sinica. B, 2020).
Where two headings read alike, the source gives them in different places.

Assays:
Bcr-Abl^T315I = Bcr-Abl^T315I (Homo sapiens, UniProt P00519+P11274, T315I); assay: Western blot degradation study in Ba/F3 cells expressed Bcr-Abl^T315I; format: cell-based; conditions: for DR against Ba/F3 Bcr-Abl^T315I (%) 100 nmol/L / DR against Ba/F3 Bcr-Abl^T315I (%) 300 nmol/L: 24 h treatment, Western blot
Ba/F3 Bcr-Abl^WT = assay: Antiproliferation cell assay; format: cell-based; conditions: read-out: Cellular inhibition IC50 Ba/F3 Bcr-Abl^WT
K562 = assay: Antiproliferation cell assay; format: cell-based, human; conditions: read-out: Cellular inhibition IC50 K562
Method in brief: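 K562 (ATCC) cells were grown in RPMI-1640 with 10% FBS, penicillin, streptomycin and 2 mmol/L glutamine at 37 °C in humidified CO2. Log-phase cells were seeded at ~3000/well, rested overnight, then exposed to test compound or vehicle for 72 h (10 mmol/L DMSO stocks). CCK-8 was read as OD450−OD650, with viability normalised to no-cell blank and vehicle wells. IC50 came from concentration–response curve fitting, mean ± SD.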

Ba/F3 Bcr-Abl^T315I = assay: Antiproliferation cell assay; format: cell-based; conditions: read-out: Cellular inhibition IC50 Ba/F3 Bcr-Abl^T315I

| DR against Ba/F3 Bcr-Abl^T315I (%) 100 nmol/L (Bcr-Abl^T315I) [%] | DR against Ba/F3 Bcr-Abl^T315I (%) 300 nmol/L (Bcr-Abl^T315I) [%] | IC50 (Ba/F3 Bcr-Abl^WT; Mus musculus, BaF3, 72 h) [nM] | IC50 (K562; Homo sapiens, K562, 72 h) [nM] | IC50 (Ba/F3 Bcr-Abl^T315I; Mus musculus, BaF3, 72 h) [nM] | improvement of DR compared with 7a (Bcr-Abl^T315I; DR at 300 nmol/L) | IC50 (Ba/F3 Bcr-Abl^WT; 72 h, CCK-8, mean ± SD) [nM] | IC50 (K562; 72 h, CCK-8, mean ± SD) [nM] | IC50 (Ba/F3 Bcr-Abl^T315I; 72 h, CCK-8, mean ± SD) [nM] | Compound |
| --- | --- | --- | --- | --- | --- | --- | --- | --- | --- |
| −15.62 | 9.98 | 22.4 ± 10.2 | 3.2 ± 0.1 | 212 ± 101 | – | – | – | – | Cc1ccc(C(=O)Nc2ccc(CN3CCN(CCOCCOCCOc4cccc5c4C(=O)N(C4CCC(=O)NC4=O)C5=O)CC3)c(C(F)(F)F)c2)cc1C#Cc1cnc2[nH]ncc2c1 (centres unmarked) [7c, 3-((1H-Pyrazolo[3,4-b]pyridin-5-yl)ethynyl)-N-(4-((4-(2-(2-(2-((2-(2,6-dioxopiperidin-3-yl)-1,3-dioxoisoindolin-4-yl)oxy)ethoxy)ethoxy)ethyl)piperazin-1-yl)methyl)-3-(trifluoromethyl)phenyl)-4-methylbenzamide] |
| −23.27 | 21.17 | 14.3 ± 0.3 | 2.8 ± 0.4 | 60.1 ± 0.3 | – | – | – | – | Cc1ccc(C(=O)Nc2ccc(CN3CCN(CCOCCOCCOCCOCCOCCC(=O)Nc4cccc5c4C(=O)N(C4CCC(=O)NC4=O)C5=O)CC3)c(C(F)(F)F)c2)cc1C#Cc1cnc2[nH]ncc2c1 (centres unmarked) [7j, 1-(4-(4-(3-((1H-Pyrazolo[3,4-b]pyridin-5-yl)ethynyl)-4-methylbenzamido)-2-(trifluoromethyl)benzyl)piperazin-1-yl)-N-(2-(2,6-dioxopiperidin-3-yl)-1,3-dioxoisoindolin-4-yl)-3,6,9,12,15-pentaoxaoctadecan-18-amide] |
| −5.26 | 11.72 | > 10000 | > 10000 | > 10000 | – | – | – | – | Cc1ccc(C(=O)Nc2ccc(CN3CCN(CCOCCOCCC(=O)NC45CC6CC(CC(C6)C4)C5)CC3)c(C(F)(F)F)c2)cc1C#Cc1cnc2[nH]ncc2c1 [7f, 3-((1H-Pyrazolo[3,4-b]pyridin-5-yl)ethynyl)-N-(4-((4-(2-(2-(3-(adamantan-1-ylamino)-3-oxopropoxy)ethoxy)ethyl)piperazin-1-yl)methyl)-3-(trifluoromethyl)phenyl)-4-methylbenzamide] |
| 16.86 | 78.34 | 10.6 ± 2.6 | 13.7 ± 9.3 | 83.4 ± 31.6 | about 2 fold | – | – | – | Cc1ccc(C(=O)Nc2ccc(CN3CCN(CCOCCOCCOCCC(=O)Nc4cccc5c4C(=O)N(C4CCC(=O)NC4=O)C5=O)CC3)c(C(F)(F)F)c2)cc1C#Cc1cnc2[nH]ncc2c1 (centres unmarked) [compound 7h, 3-((1H-Pyrazolo[3,4-b]pyridin-5-yl)ethynyl)-N-(4-((4-(2-(2-(2-(3-((2-(2,6-dioxopiperidin-3-yl)-1,3-dioxoisoindolin-4-yl)amino)-3-oxopropoxy)ethoxy)ethoxy)ethyl)piperazin-1-yl)methyl)-3-(trifluoromethyl)phenyl)-4-methylbenzamide] |
| 2.59 | 20.62 | 6.8 ± 5.3 | 1.6 ± 0.7 | 31 ± 11.7 | – | – | – | – | Cc1ccc(C(=O)Nc2ccc(CN3CCN(C)CC3)c(C(F)(F)F)c2)cc1C#Cc1cnc2[nH]ncc2c1 [GZD824, reference compound] |
| −18.26 | −10.51 | 337 ± 6.1 | 31 ± 0.1 | 981 ± 24.9 | – | – | – | – | Cc1ccc(C(=O)Nc2ccc(CN3CCN(CCOCCOCCC(=O)N[C@H](C(=O)C4C[C@H](O)C[C@H]4C(=O)NCc4ccc(-c5scnc5C)cc4)C(C)(C)C)CC3)c(C(F)(F)F)c2)cc1C#Cc1cnc2[nH]ncc2c1 (stereo partly drawn) [7d, 3-((1H-Pyrazolo[3,4-b]pyridin-5-yl)ethynyl)-N-(4-((4-(2-(2-(3-(((2S)-1-((2R,4S)-4-hydroxy-2-((4-(4-methylthiazol-5-yl)benzyl)carbamoyl)cyclopentyl)-3,3-dimethyl-1-oxobutan-2-yl)amino)-3-oxopropoxy)ethoxy)ethyl)piperazin-1-yl)methyl)-3-(trifluoromethyl)phenyl)-4-methylbenzamide] |
| −7.20 | 45.61 | – | – | – | – | 61 ± 1.7 | 57.8 ± 19.5 | 114 ± 29.9 | 3-((1H-Pyrazolo[3,4-b]pyridin-5-yl)ethynyl)-N-(4-((4-(13-((2-(2,6-dioxopiperidin-3-yl)-1,3-dioxoisoindolin-4-yl)amino)-13-oxotridecyl)piperazin-1-yl)methyl)-3-(trifluoromethyl)phenyl)-4-methylbenzamide [7s] |
| 21.64 | 30.39 | 4.2 ± 0.3 | 2.1 ± 0.1 | 33.4 ± 1.6 | – | – | – | – | Cc1ccc(C(=O)Nc2ccc(CN3CCN(CCCCCC(=O)Nc4cccc5c4C(=O)N(C4CCC(=O)NC4=O)C5=O)CC3)c(C(F)(F)F)c2)cc1C#Cc1cnc2[nH]ncc2c1 (centres unmarked) [7n, 3-((1H-Pyrazolo[3,4-b]pyridin-5-yl)ethynyl)-N-(4-((4-(6-((2-(2,6-dioxopiperidin-3-yl)-1,3-dioxoisoindolin-4-yl)amino)-6-oxohexyl)piperazin-1-yl)methyl)-3-(trifluoromethyl)phenyl)-4-methylbenzamide] |
| −22.44 | −19.45 | 19.9 ± 4.2 | 11.4 ± 7.3 | 95.4 ± 37.4 | – | – | – | – | Cc1ccc(C(=O)Nc2ccc(CN3CCN(CCOCCOCCOCCOCCC(=O)Nc4cccc5c4C(=O)N(C4CCC(=O)NC4=O)C5=O)CC3)c(C(F)(F)F)c2)cc1C#Cc1cnc2[nH]ncc2c1 (centres unmarked) [7i, 1-(4-(4-(3-((1H-Pyrazolo[3,4-b]pyridin-5-yl)ethynyl)-4-methylbenzamido)-2-(trifluoromethyl)benzyl)piperazin-1-yl)-N-(2-(2,6-dioxopiperidin-3-yl)-1,3-dioxoisoindolin-4-yl)-3,6,9,12-tetraoxapentadecan-15-amide] |
| 13.75 | 28.73 | 363.7 ± 2.4 | 190 ± 26.6 | 399 ± 248 | – | – | – | – | Cc1ccc(C(=O)Nc2ccc(CN3CCN(CCCCCCCCCCCCCCC(=O)Nc4cccc5c4C(=O)N(C4CCC(=O)NC4=O)C5=O)CC3)c(C(F)(F)F)c2)cc1C#Cc1cnc2[nH]ncc2c1 (centres unmarked) [7t, 3-((1H-Pyrazolo[3,4-b]pyridin-5-yl)ethynyl)-N-(4-((4-(15-((2-(2,6-dioxopiperidin-3-yl)-1,3-dioxoisoindolin-4-yl)amino)-15-oxopentadecyl)piperazin-1-yl)methyl)-3-(trifluoromethyl)phenyl)-4-methylbenzamide] |
| 49.84 | 48.67 | 4.3 ± 0.1 | 3 ± 1.2 | 25 ± 10.4 | – | – | – | – | Cc1ccc(C(=O)Nc2ccc(CN3CCN(CCCCC(=O)Nc4cccc5c4C(=O)N(C4CCC(=O)NC4=O)C5=O)CC3)c(C(F)(F)F)c2)cc1C#Cc1cnc2[nH]ncc2c1 (centres unmarked) [7m, 3-((1H-Pyrazolo[3,4-b]pyridin-5-yl)ethynyl)-N-(4-((4-(5-((2-(2,6-dioxopiperidin-3-yl)-1,3-dioxoisoindolin-4-yl)amino)-5-oxopentyl)piperazin-1-yl)methyl)-3-(trifluoromethyl)phenyl)-4-methylbenzamide] |
| −14.92 | 11.17 | 240 ± 75.4 | 58.6 ± 11.4 | 2310 ± 424 | – | – | – | – | Cc1ccc(C(=O)Nc2ccc(CN3CCN(CCOCCOCCNC(=O)[C@H](CC(C)C)NC(=O)[C@@H](O)[C@H](N)Cc4ccccc4)CC3)c(C(F)(F)F)c2)cc1C#Cc1cnc2[nH]ncc2c1 [7e, 3-((1H-Pyrazolo[3,4-b]pyridin-5-yl)ethynyl)-N-(4-((4-((11S,14S,15R)-15-amino-14-hydroxy-11-isobutyl-10,13-dioxo-16-phenyl-3,6-dioxa-9,12-diazahexadecyl)piperazin-1-yl)methyl)-3-(trifluoromethyl)phenyl)-4-methylbenzamide] |
| 19.38 | 25.53 | 107 ± 24.9 | 10.5 ± 0.5 | 306 ± 69.3 | – | – | – | – | Cc1ccc(C(=O)Nc2ccc(CN3CCN(CCOCCOCCOCCOCCOCCOCCC(=O)Nc4cccc5c4C(=O)N(C4CCC(=O)NC4=O)C5=O)CC3)c(C(F)(F)F)c2)cc1C#Cc1cnc2[nH]ncc2c1 (centres unmarked) [7k, 1-(4-(4-(3-((1H-Pyrazolo[3,4-b]pyridin-5-yl)ethynyl)-4-methylbenzamido)-2-(trifluoromethyl)benzyl)piperazin-1-yl)-N-(2-(2,6-dioxopiperidin-3-yl)-1,3-dioxoisoindolin-4-yl)-3,6,9,12,15,18-hexaoxahenicosan-21-amide] |
| −30.35 | 37.19 | 5.4 ± 0.8 | 2.1 ± 0.9 | 65.8 ± 28.8 | – | – | – | – | Cc1ccc(C(=O)Nc2ccc(CN3CCN(CCC(=O)Nc4cccc5c4C(=O)N(C4CCC(=O)NC4=O)C5=O)CC3)c(C(F)(F)F)c2)cc1C#Cc1cnc2[nH]ncc2c1 (centres unmarked) [7l, 3-((1H-Pyrazolo[3,4-b]pyridin-5-yl)ethynyl)-N-(4-((4-(3-((2-(2,6-dioxopiperidin-3-yl)-1,3-dioxoisoindolin-4-yl)amino)-3-oxopropyl)piperazin-1-yl)methyl)-3-(trifluoromethyl)phenyl)-4-methylbenzamide] |
